This is a sample that favours compounds with a hit; in the whole collection about 3.1% have one here.
SENP7 inh: inhibitors of human SENP7 protease | inhibition, % at 5 µM | hit rate 1.5% among 330,000 | recombinant SENP7, Z-RLRGG-aminoluciferin luminescence, 40 min | Q9BQF6 | AID 434973;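 active means inhibition above about 50% at the single test dose, limit read from the data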;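 further: plate controls were DMSO with enzyme for no effect and no enzyme buffer wells for full effect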
SENP6 inh: inhibitors of human SENP6 protease | hit rate 1.8% among 330,000 | inhibition, % at 10 µM | Recombinant SENP6 catalytic domain, aminoluciferin luminescence;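 active means inhibition above about 50% at the single tested dose, limit read from the data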;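 further: plate controls were DMSO wells with enzyme for no effect and DMSO wells lacking enzyme for full effect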
UBC13 inh: human UBC13 polyubiquitination inhibition | UBC13 polyubiquitin chain formation, TR-FRET | hit rate 0.47% among 330,000 | inhibition, % at 20 µM; in the data active means inhibition above about 45%, passing the limit was not always enough
Target sequence (P61088 whole entry, looked up): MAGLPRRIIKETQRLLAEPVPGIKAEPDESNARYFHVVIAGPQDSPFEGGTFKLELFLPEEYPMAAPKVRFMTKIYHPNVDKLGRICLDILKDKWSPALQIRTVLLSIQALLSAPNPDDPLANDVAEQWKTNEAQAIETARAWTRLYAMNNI
Apaf-1 inh: inhibitors of human Apaf-1 apoptosome. reconstituted apoptosome caspase-3 activity, DEVD-Rh110 fluorescence. inhibition, % at 20 µM. hit rate 0.71% among 330,000. AID 489030; active means inhibition of at least 40% at 20 µM;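 further: plate controls were DMSO wells for no effect and DEVD-CHO caspase inhibitor wells for full effect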
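Material: biochemical Apaf-1 apoptosome reconstitution. Medium: Hepes buffer, pH 7.5. Also added: cytochrome c activation, bis-DEVD rhodamine 110 substrate. Timing: 30 min compound preincubation, 50 min activation, room temperature. Measured by: rhodamine 110 fluorescence at Ex 480/Em 540 nm.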
SENP8 block-1: blocks the human protease SENP8 | purified SENP8, Z-RLRGG-aminoluciferin cleavage, luminescence | inhibition, % at 10 µM | hit rate 1.2% among 330,000; in the data active means inhibition above about 50%
Target sequence (Q96LD8 whole entry, looked up): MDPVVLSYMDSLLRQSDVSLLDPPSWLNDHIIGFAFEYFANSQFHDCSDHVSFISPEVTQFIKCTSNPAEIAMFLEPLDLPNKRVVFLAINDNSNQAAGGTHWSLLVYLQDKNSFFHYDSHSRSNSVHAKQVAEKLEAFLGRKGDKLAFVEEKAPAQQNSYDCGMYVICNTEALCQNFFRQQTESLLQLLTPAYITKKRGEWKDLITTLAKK
SENP8 block-2: blocks human SENP8 cleavage of Nedd8 substrate | inhibition, % at 20 µM | AID 602440 | recombinant SENP8, Nedd8 substrate fluorescence | Q96LD8 | hit rate 0.64% among 360,000; in the data active means inhibition mostly above about 40%, no sharp cut-off; inactive means mostly below about 27%
Casp3 counter: inhibits human caspase-3 in UBC13 counter-screen. hit rate 4% among 1,400. shares compounds with UBC13 inh. inhibition, % at 20 µM. Recombinant caspase-3, Caspase-Glo 3/7 luminescence, 60 min;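 active means mean inhibition across replicates above about 26%, limit read from the data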;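 further: plate controls were DMSO with caspase-3 for no effect and DMSO wells lacking enzyme for full effect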
UBC13 conf: confirmation of human UBC13 polyubiquitin inhibitors. hit rate 68% among 1,400. AID 488859. shares compounds with UBC13 inh. UBC13 polyubiquitination, TR-FRET, biochemical. inhibition, % at 10 µM; in the data active means inhibition above about 45%
The depositor's hits bear a star.

For COc1ccc(CN2Cc3cc(N4CCCCC4)ccc3-n3nncc3C2)cc1 the results were SENP8 block-2 -115.
`O=C1CCCC2=C1C(c1cccnc1)Nc1ccccc1N2` (stereo not drawn) gave SENP7 inh -12, SENP6 inh -18, UBC13 inh -13, Apaf-1 inh 14, SENP8 block-1 -2 and SENP8 block-2 30.
`O=C1NCN(c2ccccc2)C12CCN(C(CCc1ccccc1)c1nnnn1C1CCCCC1)CC2` (stereo not drawn) gave SENP8 block-2 16.
Screening O=C1NCN(c2ccccc2)C12CCN(C(CCc1ccccc1)c1nnnn1C1CCCC1)CC2 (stereo not drawn) returned SENP8 block-2 18.
For CNCC(O)c1cc(OCc2ccccc2)c(OCc2ccccc2)cc1F (stereo not drawn) the results were SENP7 inh 1, SENP6 inh -13, UBC13 inh 53*, Apaf-1 inh 8, SENP8 block-1 -9, SENP8 block-2 14, Casp3 counter 2 and UBC13 conf 39.
`O=[N+]([O-])c1ccc(O)c([N+](=O)[O-])c1` gave SENP7 inh -5, SENP6 inh -16, UBC13 inh -28, Apaf-1 inh 4, SENP8 block-1 -2 and SENP8 block-2 15.
Screening C[C@]12CCC3C(CC[C@H]4C[C@@H](O)CC[C@]34C)C1CC[C@@H]2OC(=O)[C@H](N)CCCCN (stereo partly drawn) returned SENP7 inh 0, SENP6 inh -15, UBC13 inh 105*, Apaf-1 inh 23, SENP8 block-1 -15, SENP8 block-2 23, Casp3 counter 2 and UBC13 conf 106*.
Screening CN1CCN(c2cc(N3CCCCCC3)c(F)cc2[N+](=O)[O-])CC1 returned SENP7 inh -3, SENP6 inh -5, UBC13 inh -79, Apaf-1 inh 18, SENP8 block-1 -16 and SENP8 block-2 22.
For Clc1ccc(COC(Cn2ccnc2)c2ccc(Cl)cc2Cl)cc1 (stereo not drawn) the results were SENP7 inh -3, SENP6 inh -5, UBC13 inh 50*, Apaf-1 inh 40, SENP8 block-1 -6, SENP8 block-2 0, Casp3 counter 3 and UBC13 conf 20.
`Cc1ccc(C(=O)N[C@@H](C)CN2C3=NC[C@H](Cc4ccccc4)N3C[C@H]2Cc2ccc(O)cc2)cc1Br` gave SENP7 inh 13, SENP6 inh -12, UBC13 inh 65*, Apaf-1 inh 28, SENP8 block-1 -18, Casp3 counter 2 and UBC13 conf 65*.
`O=S1c2ccccc2-c2ccccc21` gave SENP8 block-2 5.
For O=C1C(Cc2cnc[nH]2)NC(=S)N1c1ccccc1 (stereo not drawn) the results were SENP7 inh 2, SENP6 inh -12, UBC13 inh 86*, Apaf-1 inh 5, SENP8 block-1 4, SENP8 block-2 18, Casp3 counter 2 and UBC13 conf 104*.
Screening C#C[C@]1(O)CC[C@H]2[C@@H]3[C@H](O)C[C@H]4C[C@@H](O)CC[C@]4(C)[C@H]3CC[C@@]21C returned SENP8 block-2 20.
Screening CCCCn1c(=O)c(C(=O)Nc2ccccc2S(N)(=O)=O)c(O)c2ccccc21 returned SENP7 inh 2, SENP6 inh 16, UBC13 inh 53*, Apaf-1 inh 11, SENP8 block-1 8, SENP8 block-2 -40, Casp3 counter -2 and UBC13 conf 15.

Source: PubChem (Sanford-Burnham Center for Chemical Genomics)
